Screening results from PubChem BioAssay.
EBI2 block – antagonists of human EBI2 receptor; P32249; EBI2 beta-arrestin recruitment, luminescence, 7a,25-OHC stimulated; inhibition, % at 5 µM; hit rate 0.81% among 360,000; AID 651636; in the data active = inhibition above about 38%;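 note: enzyme fragment complementation signal reports receptor beta-arrestin coupling in cells; 0% = agonist plus DMSO wells and 100% = wells without agonist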
APJ antag – antagonists of human APJ apelin receptor. CHO-K1 APJ beta-arrestin complementation, luminescence. P35414. inhibition, % at 20 µM. hit rate 0.32% among 330,000;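 active = inhibition above about 40% at 20 µM, limit read from the data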;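 note: cells challenged with 10 nM apelin-13 agonist together with compound; plate controls were apelin-13 plus DMSO wells for no effect and DMSO wells lacking apelin-13 for full effect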
CXCR6 inh – inhibitors of human CXCR6 receptor. O00574. CHO-K1 PathHunter CXCR6 beta-arrestin, luminescence. AID 602244. hit rate 0.36% among 360,000. inhibition, % at 20 µM; in the data active = inhibition above about 34%, passing the limit was not always enough;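 note: antagonist mode with CXCL16 agonist at 10 nM final; 0% = 10 nM CXCL16 with DMSO and 100% = unstimulated wells without agonist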
Target sequence (O00574 whole entry, looked up): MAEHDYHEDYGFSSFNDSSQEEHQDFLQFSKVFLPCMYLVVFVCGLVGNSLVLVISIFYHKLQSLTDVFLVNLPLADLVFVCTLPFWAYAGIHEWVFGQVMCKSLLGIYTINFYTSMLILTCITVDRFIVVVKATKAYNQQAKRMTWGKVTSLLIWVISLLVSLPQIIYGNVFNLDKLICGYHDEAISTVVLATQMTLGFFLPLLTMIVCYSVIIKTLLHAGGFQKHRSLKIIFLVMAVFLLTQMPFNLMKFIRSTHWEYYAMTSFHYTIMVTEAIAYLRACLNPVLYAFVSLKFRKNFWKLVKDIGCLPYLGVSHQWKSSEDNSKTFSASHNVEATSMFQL
CCR6 antag – CCR6 (human) receptor antagonism; P51684; CHO-K1 CCR6 PathHunter beta-arrestin, luminescence, CCL20-stimulated; inhibition, % at 20 µM; hit rate 0.49% among 340,000;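 active = compounds whose inhibition of the agonist-driven luminescence signal at 20 µM reaches about 50%, limit read from the data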;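 note: cells stimulated with CCL20 at 14 nM final; plate controls were DMSO with CCL20 for no effect and DMSO without agonist for full effect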
APJ agonist – activates the human apelin receptor APJ. P35414. CHO-K1 APJ PathHunter beta-arrestin, luminescence; 0% DMSO wells, 100% apelin. activation, % at 20 µM. hit rate 0.11% among 330,000. AID 2520;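 active = activation more than six SD over the plate average, tested at 20 µM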;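 note: 0% = DMSO alone and 100% = apelin-13 at 10 nM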
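Test system – PathHunter CHO-K1 APJ (AGTRL-1) beta-arrestin reporter cells · Input – 1000 cells/well · Compound – single test compound dose, 20 µM final, 1% DMSO · Times – compound stimulation 90 min at 25 °C, detection 60 min · Technique – beta-gal luminescence · Read-out basis – APJ–arrestin association signal · Control set – negative DMSO alone, positive Apelin-13 at 10 nM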
Numbers without * were called inactive; · = no result given. An excerpt weighted towards active compounds, which were near 1.5% of everything screened.

SMILES	EBI2 block	APJ antag	CXCR6 inh	CCR6 antag	APJ agonist
CCOc1cc(/C=N/NC(N)=S)cc(Br)c1OCc1ccccc1C	47*	3	5	16	-7
O=[N+]([O-])c1ccc(N/N=C/c2ccc[nH]2)cc1	5	·	10	55*	·
NS(=O)(=O)c1ccc(CCNC(=O)/C=C/c2ccccc2[N+](=O)[O-])cc1	-7	1	0	4	-3
Cc1cc(=O)n2nc(N3CCC(C(=O)NCc4ccco4)CC3)sc2n1	3	9	-2	5	0
CC(C)(C)OC(=O)NCc1ccc(CNC(=O)c2nc[nH]c2C(=O)NCc2ccc(CNC(=O)OC(C)(C)C)cc2)cc1	4	2	3	7	1
CCOc1ccc(NC(=O)CSc2nc3ccccc3nc2N2CCOCC2)cc1	2	11	15	2	-4
CC(NC(=O)/C(C#N)=C/c1ccc([N+](=O)[O-])o1)c1ccccc1 (configuration not stated)	36	30	50*	·	5
Cc1ccc(C(=O)COC(=O)CCC(=O)Nc2cccc(Cl)c2)cc1[N+](=O)[O-]	6	24	16	53*	-11
COC(=O)CCC(=O)NC(=S)Nc1cc(Cl)ccc1Cl	-5	18	14	27	-2
COc1ccc2c(c1)sc1nc(-c3ccccc3)cn12	40*	-11	-30	1	3
COc1cccc(C(=O)NC(=S)Nc2cccnc2)c1	-12	21	23	34	-5
COc1ccc(N=C2S/C(=C\c3ccc(N4CCOCC4)o3)C(=O)N2CCc2c[nH]c3ccccc23)cc1	81*	10	12	·	1
N#CC(C#N)=C1C=CC=CN1/C(=C\c1ccco1)C(=O)c1ccc(Cl)cc1	74*	·	103*	117*	·
O=[N+]([O-])c1ccc(Nc2ccccc2)c2nonc12	13	52*	32	51*	-8
CC(O)C1CCC2C3CC[C@H]4CC(O)CCC4(C)C3CC3(OCCO3)C12C (some centres not stated)	12	16	3	5	-5
CCN(CC)CCn1c(NC(=O)c2ccccc2O)nc2ccccc21	-5	27	57*	·	-1
Cc1cc(C)c2c(=O)n(CC(=O)NCCCN3CCN(c4ccccc4F)CC3)sc2n1	·	-12	·	100*	4
CCc1ccc(S(=O)(=O)/N=C2\C=C(Nc3ccc(O)cc3)C(=O)c3ccccc32)cc1	9	25	41*	57*	-7
O=C(c1cc2cc(Br)ccc2o1)N1CCOCC1	26	16	-4	13	-4
Cc1nn(CC(=O)OCC(=O)c2ccc(OC(F)F)cc2)c(C)c1[N+](=O)[O-]	1	-2	2	13	-5
CC1=C(C(=O)OC(C)C)C(c2ccccc2)NC(=S)N1C (configuration not stated)	-16	5	0	1	-3
Cc1ccccc1-n1ccnc1SCC(=O)NCc1ccco1	2	-16	-2	7	-2
COc1cc(/C=C/C(=O)N2C(=O)c3cccc(N)c3C2=O)cc(OC)c1OC	10	7	2	28	-5
S=C(Nc1ccccc1)Nc1cc(Cl)ccc1Oc1ccccc1	-2	13	5	93*	-3
Cc1ccc(-c2nn3c(-c4ccco4)nnc3c3ccccc23)cc1S(=O)(=O)NCC1CCCO1 (configuration not stated)	17	11	0	51*	-10
SMILES	EBI2 block	APJ antag	CXCR6 inh	CCR6 antag	APJ agonist
Cc1cccc(NC2=C/C(=N/S(=O)(=O)c3cccs3)c3ccccc3C2=O)c1	17	·	27	53*	·
O=C(NC(=S)N(CCCCO)C1CCCCC1)c1sc2ccccc2c1Cl	4	31	18	67*	-5
COc1cc(/C=C/C(=O)/C=C(O)/C=C/c2ccc(O)c(OC)c2)ccc1O	-4	4	33	54*	-8
C=CCN(CC=C)S(=O)(=O)c1ccc(NC(=S)NC(=O)/C=C/c2cccc3ccccc23)cc1	19	28	4	52*	-3
CCOC(=O)Cn1c(=NC(=O)c2ccc([N+](=O)[O-])s2)sc2ccccc21	7	-64	8	54*	2
CCOC(=O)/C(=C\c1ccccc1)C(=O)c1cc(C(C)=O)c(Nc2ccccc2)s1	48*	17	11	27	6
CCCOc1ccc(C(=O)NNC(=S)NC(C)=O)cc1	4	10	23	47	-6
Cc1ccc(C2C3CN(C(C)C)CC=C3C(C#N)=C(N)C2(C#N)C#N)cc1 (configuration not stated)	22	36	53*	60*	-11
Clc1cccc(CN2CCc3c([nH]c4ccccc34)C2)c1	27	-33	-4	5	11
O=C1C=C(c2c(O)ccc3ccccc23)c2ccccc2C1=O	-30	·	46*	47	·
CCc1nc2ccc(C(=O)Nc3cccc(NS(C)(=O)=O)c3)cn2c1N(CC)CCOC	1	·	4	·	·
Cn1cnc([N+](=O)[O-])c1S(=O)(=O)Oc1ccc(Cl)cc1	14	·	52*	60*	·
COc1cc(/C=C2/C(=O)NN(c3ccc(Cl)cc3)C2=O)ccc1OC(=O)c1ccco1	3	16	50*	72*	-4
Cc1c(N=C2C=CC(=O)c3ccccc32)c(=O)n(-c2ccccc2)n1C	28	·	32	75*	·
CCOc1ccc(S(=O)(=O)N2CCCC(C(=O)NC3CCCC3)C2)cc1 (configuration not stated)	4	9	6	2	3
COc1ccc([C@H]2[C@H](C(=O)C(C)(C)C)N3N=Cc4ccccc4C3[C@]23N=C(c2ccccc2)OC3=O)cc1 (some centres not stated)	-1	7	3	21	-1
CCOC(=O)N1CCN(c2ncnc3c2[nH]c2ccc(F)cc23)CC1	4	-7	-13	11	8
CCCCn1nnnc1C(C1CC1)N1CCN(C/C=C/c2ccccc2)CC1 (configuration not stated)	14	·	2	·	·
CCOC(=O)C1CCN(C(=O)COc2ccc(Br)cc2C)CC1	32	-2	2	0	-1
COC(=O)[C@@H]1[C@@H](C#N)C2(c3ccccc3-c3ccccc32)N(c2ccc(Cl)cc2)N1C#N	17	7	52*	47	1
CCC(C)CN1C(=O)CN(S(C)(=O)=O)CC1(C)C(=O)NCc1ccccc1 (configuration not stated)	-5	·	·	·	·
Cc1cccc(-n2cnc(C(=O)N/N=C/c3ccccc3)c2)n1	2	9	-8	-2	0
CCc1ccc(S(=O)(=O)/N=C2/C=C(Sc3ncn[nH]3)C(=O)c3ccccc32)cc1	3	·	54*	·	·
COC(=S)N/C(=N\S(=O)(=O)c1ccc(Cl)cc1)c1ccccc1	2	-1	6	7	2
CCCN1C(=O)c2ccc(C(=O)Nc3cc(C)on3)cc2C1=O	-9	-15	4	-12	-6
CN(C)c1nc(=NCc2cccs2)ss1	23	·	92*	111*	·
Cc1[nH]c(C)c(S(=O)(=O)NCCc2ccccc2)c1C(=O)N1CCCCC1	-5	-24	-7	8	-4
